According to ChEMBL document CHEMBL4725355, “Design, Synthesis, and Preclinical Evaluation of 3-Methyl-6-(5-thiophenyl)-1,3-dihydro-imidazo[4,5-b]pyridin-2-ones as Selective GluN2B Negative Allosteric Modulators for the Treatment of Mood Disorders” (J Med Chem, 2020):

What was measured:
[1] = Volume of distribution at steady state in mouse at 0.5 mg/kg, iv by LC-MS/MS analysis; format: ADME, organism-based; details: in vivo, read-out: Vdss
[2] = Cmax in Sprague-Dawley rat at 500 mg/kg, po administered via gavage after 24 hrs using nanosuspension formulation by LC-MS/MS analysis; format: ADME, organism-based; set-up: route oral, time 24 hrs, dose 500 mg/kg; details: in vivo
Summary of the method: (§1)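 Single oral gavage dose to male Sprague Dawley rats, 3 per dose level. Vehicles were a standard suspension in 5% HPMC (125, 250, 500 or 1000 mg/kg) or a nanosuspension (API:polymer 4:1), with stock diluted in vehicle on the day of dosing (100, 250 or 500 mg/kg). Blood was sampled at time points from 0.5 to 24 h.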

[3] = Ex vivo receptor occupancy at GluN2B in Sprague-Dawley rat assessed as 3-[3H] 1-(azetidin-1-yl)-2-[6-(4-fluoro-3-methyl-phenyl)pyrrolo[3,2-b]pyridin-1-yl]-ethanone labelling at 3 mg/kg, po measured after 2 hrs by autoradiography; format: functional
Summary of the method: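 Rats dosed orally at 3 mg/kg in 20% HP-β-CD; brains taken at 0.5, 2 and 6 h. Ex vivo autoradiography of brain slices with the ³H pyrrolo[3,2-b]pyridine GluN2B tracer. Labelling expressed relative to matching brain areas of vehicle-treated animals; n=2, ± SEM.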

[4] = Ratio of Cmax in Sprague-Dawley rat at 1000 mg/kg, po administered via gavage after 24 hrs using HPMC formulation by LC-MS/MS analysis to EC70 for ex vivo receptor occupancy at GluN2B in po dosed Sprague-Dawley rat assessed as 3-[3H] 1-(azetidin-1-yl)-2-[6-(4-fluoro-3-methyl-phenyl)pyrrolo[3,2-b]pyridin-1-yl]-ethanone labelling; format: ADME, organism-based
[5] = AUC (0 to 24 hrs) in Sprague-Dawley rat at 500 mg/kg, po administered via gavage after 24 hrs using nanosuspension formulation by LC-MS/MS analysis; format: ADME, organism-based; set-up: route oral, dose 500 mg/kg, time <=24; details: in vivo; summary of the method: as §1
[6] = Cmax in dog at 0.5 mg/kg, po by LC-MS/MS analysis; format: ADME, organism-based, Canis lupus familiaris; set-up: route oral, dose 0.5 mg/kg; details: in vivo
[7] = Tmax in Sprague-Dawley rat at 125 mg/kg, po administered via gavage after 24 hrs using HPMC formulation by LC-MS/MS analysis; format: ADME, organism-based; details: in vivo
Summary of the method: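 Single oral gavage of a 5% HPMC suspension at 125, 250, 500 or 1000 mg/kg to male Sprague Dawley rats, 3 per group. Plasma was sampled at 6 time points from 0.5 to 24 h.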

[8] = Solubility of compound in 20% hydroxypropyl-beta-cyclodextrin; format: physicochemical
Summary of the method: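 Solubility of the compound assessed in dosing excipients, including 30% SBE-β-CD, 50% PEG-400 and 20% HP-β-CD. The aim was a solution usable for rat dosing; the 20% HP-β-CD formulation was checked for a 0.1 mg/mL solution to support a 0.5 mg/kg dose.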

[9] = Efflux ratio of apparent permeability across basolateral to apical side over apical to basolateral side in MDCK-MDR1 cells at 5 uM measured after 60 mins by LC-MS/MS analysis; format: ADME, cell-based, Canis lupus familiaris; details: dog
Summary of the method: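 MDCK-MDR1 cells, passages 6-30, seeded at 3.4×10^5 cells/cm² and cultured 3 days. Test compound at 5 µM final (1% DMSO) in HBSS, pH 7.4, applied to the donor side. A→B and B→A runs at 37 °C for 60 min, in duplicate, quantified by LC/MS/MS. Efflux ratio taken as B-A/A-B; monolayer integrity checked by lucifer yellow.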

[10] = Oral bioavailability in mouse at 2.5 mg/kg by LC-MS/MS analysis; format: ADME, organism-based; details: in vivo
[11] = AUC (0 to 24 hrs) in Sprague-Dawley rat at 500 mg/kg/day, po administered as nanosuspension measured for 14 days measured post last dose by LC-MS/MS analysis; format: ADME, organism-based; set-up: route oral, dose 500 mg/kg/day, time 14 day; details: in vivo
Summary of the method: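 Repeated daily oral dosing of the nanosuspension to rats for 14 days, up to 500 mg/kg/day.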

[12] = Tmax in monkey at 0.5 mg/kg, po by LC-MS/MS analysis; format: ADME, organism-based, Macaca mulatta; details: rhesus monkey, in vivo
[13] = Tmax in dog at 0.5 mg/kg, po by LC-MS/MS analysis; format: ADME, organism-based, Canis lupus familiaris; details: in vivo
[14] = target: T1, Aryl hydrocarbon receptor (Homo sapiens, UniProt P35869); assay: Activation of human AHR expressed in human 1A2-DRE cells assessed as induction of CYP1A by luciferase reporter gene assay relative to control; format: ADME, cell-based
T1 sequence (P35869 whole entry): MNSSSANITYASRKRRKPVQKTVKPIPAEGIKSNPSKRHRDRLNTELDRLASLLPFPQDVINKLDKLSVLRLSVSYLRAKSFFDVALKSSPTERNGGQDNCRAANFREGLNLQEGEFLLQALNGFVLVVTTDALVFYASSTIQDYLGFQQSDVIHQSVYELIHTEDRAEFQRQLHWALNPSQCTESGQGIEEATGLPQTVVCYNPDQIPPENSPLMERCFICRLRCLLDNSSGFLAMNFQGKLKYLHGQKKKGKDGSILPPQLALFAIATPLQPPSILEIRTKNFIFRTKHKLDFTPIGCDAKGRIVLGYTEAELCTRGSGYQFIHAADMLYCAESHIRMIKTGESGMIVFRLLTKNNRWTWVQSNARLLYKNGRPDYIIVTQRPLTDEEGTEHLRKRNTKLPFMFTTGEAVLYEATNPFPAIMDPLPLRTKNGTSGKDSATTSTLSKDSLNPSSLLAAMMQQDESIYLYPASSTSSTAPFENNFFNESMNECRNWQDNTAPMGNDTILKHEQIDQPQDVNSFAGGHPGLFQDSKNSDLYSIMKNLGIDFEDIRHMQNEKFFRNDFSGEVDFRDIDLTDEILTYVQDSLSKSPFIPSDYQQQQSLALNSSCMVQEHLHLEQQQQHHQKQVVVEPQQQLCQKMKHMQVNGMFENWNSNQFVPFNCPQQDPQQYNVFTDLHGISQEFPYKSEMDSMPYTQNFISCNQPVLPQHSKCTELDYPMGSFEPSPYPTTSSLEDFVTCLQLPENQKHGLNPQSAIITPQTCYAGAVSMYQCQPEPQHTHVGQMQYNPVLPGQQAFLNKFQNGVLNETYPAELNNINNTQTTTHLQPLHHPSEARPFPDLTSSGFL
Summary of the method: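 Luciferase reporter lines were used. DPX2 is HepG2 carrying human PXR plus a CYP3A4 promoter-luciferase construct. 1A2-DRE carries human AhR plus a CYP1A2 promoter with 3 DRE copies. Luminescence was read with ONE-Glo. Activation was expressed relative to rifampicin (PXR) or omeprazole (AhR).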

[15] = Oral bioavailability in Sprague-Dawley rat at 2.5 mg/kg using 1:1 PEG-400/water formulation by LC-MS/MS analysis; format: ADME, organism-based; details: in vivo
Summary of the method: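 Rats dosed 0.5 mg/kg i.v. and 2.5 mg/kg p.o., n=3 ± SD. Default vehicle is 20% HP-β-CD; one PK set used 1:1 PEG400/water and another 30% SBE-β-CD.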

[16] = Clearance in mouse at 0.5 mg/kg, iv by LC-MS/MS analysis; format: ADME, organism-based; details: in vivo
[17] = AUC (infinity) in Sprague-Dawley rat at 2.5 mg/kg, po by LC-MS/MS analysis; format: ADME, organism-based; set-up: time infinity, route oral, dose 2.5 mg/kg; details: in vivo
Summary of the method: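 Rat PK with IV and PO dosing, n=3. The usual doses were 0.5 mg/kg IV and 2.5 mg/kg PO in 20% HP-β-CD. One compound was instead given at 0.1 mg/kg IV and 0.5 mg/kg PO.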

- Vd [1]: 3.2 L/kg
- Cmax [2]: 18300 ng/mL
- Ratio [4]: 10
- AUC(0-t) [5]: 156 µg·h/mL
- Cmax [6]: 351 ng/mL
- Tmax [7]: 2.7 h
- solubility [8]: < 1000 µg/mL
- efflux ratio at 1 h, 5 µM [9]: 2.1
- bioavailability [10]: 69%
- AUC at 336 h [11]: 222 µg·h/mL
- Tmax [12]: 1 h
- Tmax [13]: 0.25 h
- Activity [14]: < 20%
- bioavailability [15]: 132%
- clearance [16]: 54 mL/min/kg
- AUC(0-inf) [17]: 1.83 µg·h/mL
Structure (SMILES): Cn1c(=O)n(CC(=O)N2CCC2)c2cc(-c3ccc(C(F)(F)F)s3)cnc21
- Occ [3]: 76%
